# Measured values published in ChEMBL document CHEMBL3352463, “Brain-penetrant, orally bioavailable microtubule-stabilizing small molecules are potential candidate therapeutics for Alzheimer's disease and related tauopathies” (J Med Chem, 2014).
# Activity calls are given as the source filed them. The calls are words filed in the database; no cut-off is given here.
# What was measured:
# QBI293 [1] = assay: Induction of microtubule stabilization in human QBI293 cells assessed as increase in acetylated alpha-tubulin at 1 uM after 4 hrs by ELISA relative to vehicle treated control; type: cell-based
# Outline: (§1)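 QBI293 cells exposed to compound at 1 μM. Acetylated α-tubulin expressed as fold-change over vehicle-treated cells and over cells given 0.1 μM cevipabulin as positive control. Significance by two-tailed t-test.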
# [2] = Ratio of drug level in brain to plasma in CD1 mouse at 5 mg/kg, ip after 1 hr by LC-MS/MS system
# [3] = Drug level in CD1 mouse plasma at 5 mg/kg, ip after 1 hr by LC-MS/MS system; type: ADME, organism-based; set-up: dose 5 mg/kg, route intraperitoneal
# Outline: (§2)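 2-month-old CD1 mice (about 20 g) given 5 mg/kg ip; brain and plasma sampled at 1 h. Hemispheres sonicated in 10 mM ammonium acetate pH 5.7 (1:2 w/v); plasma from EDTA blood spun 4500g, 10 min, 4 °C. Acetonitrile extraction, then UPLC-MS/MS in positive ESI MRM mode. Quantified against spiked standard curves at 0.005–5 μM in matching matrix.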
# QBI293 [4] = assay: Induction of microtubule stabilization in human QBI293 cells assessed as increase in acetylated alpha-tubulin at 1 uM after 4 hrs by ELISA relative to 0.1 uM treated triazolopyrimidines cevipabulin; type: cell-based; outline: as §1
# [5] = Drug level in CD1 mouse brain at 5 mg/kg, ip after 1 hr by LC-MS/MS system; type: ADME, organism-based; set-up: dose 5 mg/kg, route intraperitoneal; details: read-out: Drug uptake; outline: as §2
# [6] = Elimination half life in CD1 mouse brain at 5 mg/kg, ip after 1 hr by LC-MS/MS system; type: ADME, organism-based; set-up: dose 5 mg/kg, route intraperitoneal; details: read-out: beta t1/2 (converted)
# Outline: (§3)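 Female? no—2-month-old CD1 mice (20 g average) given 5 mg/kg ip; plasma (EDTA blood, centrifuged 4500g, 10 min, 4 °C) and brain hemispheres (homogenized in 10 mM ammonium acetate pH 5.7) sampled over 16 h. Acetonitrile extraction, LC-MS/MS by MRM against spiked standard curves (0.005–5 μM). Half-life from elimination rate constant, slope of ln concentration vs time at 4, 8 and 16 h.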
# Mus musculus = assay: Induction of microtubule stabilization in wild type mouse assessed as increase in acetylated alpha-tubulin level in brain at 1 mg/kg, ip after 4 to 6 days; type: functional, organism-based; set-up: dose 1 mg/kg
# Outline: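 Wild-type mice (n = 3 per group) dosed 1 mg/kg ip once daily for 4 or 6 days; acetylated α-tubulin measured in brain homogenates, expressed relative to controls; significance by ANOVA with Dunnett's multiple comparison test.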
# [7] = Elimination half life in CD1 mouse plasma at 5 mg/kg, ip after 1 hr by LC-MS/MS system; type: ADME, organism-based; set-up: dose 5 mg/kg, route intraperitoneal; details: read-out: beta t1/2 (converted); outline: as §3
# [8] = Ratio of AUC for free drug level in brain to plasma in CD1 mouse at 5 mg/kg, ip after 1 hr by LC-MS/MS system; type: ADME, organism-based; set-up: dose 5 mg/kg, route intraperitoneal; details: brain and plasma
# [9] = target: ATP-dependent translocase ABCB1 (Homo sapiens, UniProt P08183); assay: Inhibition of human P-glycoprotein expressed in NCI/ADR-RES cells assessed as reduction of calcein-AM transport after 20 mins by fluorescence assay; type: cell-based
# Sequence of ATP-dependent translocase ABCB1 (P08183 whole entry): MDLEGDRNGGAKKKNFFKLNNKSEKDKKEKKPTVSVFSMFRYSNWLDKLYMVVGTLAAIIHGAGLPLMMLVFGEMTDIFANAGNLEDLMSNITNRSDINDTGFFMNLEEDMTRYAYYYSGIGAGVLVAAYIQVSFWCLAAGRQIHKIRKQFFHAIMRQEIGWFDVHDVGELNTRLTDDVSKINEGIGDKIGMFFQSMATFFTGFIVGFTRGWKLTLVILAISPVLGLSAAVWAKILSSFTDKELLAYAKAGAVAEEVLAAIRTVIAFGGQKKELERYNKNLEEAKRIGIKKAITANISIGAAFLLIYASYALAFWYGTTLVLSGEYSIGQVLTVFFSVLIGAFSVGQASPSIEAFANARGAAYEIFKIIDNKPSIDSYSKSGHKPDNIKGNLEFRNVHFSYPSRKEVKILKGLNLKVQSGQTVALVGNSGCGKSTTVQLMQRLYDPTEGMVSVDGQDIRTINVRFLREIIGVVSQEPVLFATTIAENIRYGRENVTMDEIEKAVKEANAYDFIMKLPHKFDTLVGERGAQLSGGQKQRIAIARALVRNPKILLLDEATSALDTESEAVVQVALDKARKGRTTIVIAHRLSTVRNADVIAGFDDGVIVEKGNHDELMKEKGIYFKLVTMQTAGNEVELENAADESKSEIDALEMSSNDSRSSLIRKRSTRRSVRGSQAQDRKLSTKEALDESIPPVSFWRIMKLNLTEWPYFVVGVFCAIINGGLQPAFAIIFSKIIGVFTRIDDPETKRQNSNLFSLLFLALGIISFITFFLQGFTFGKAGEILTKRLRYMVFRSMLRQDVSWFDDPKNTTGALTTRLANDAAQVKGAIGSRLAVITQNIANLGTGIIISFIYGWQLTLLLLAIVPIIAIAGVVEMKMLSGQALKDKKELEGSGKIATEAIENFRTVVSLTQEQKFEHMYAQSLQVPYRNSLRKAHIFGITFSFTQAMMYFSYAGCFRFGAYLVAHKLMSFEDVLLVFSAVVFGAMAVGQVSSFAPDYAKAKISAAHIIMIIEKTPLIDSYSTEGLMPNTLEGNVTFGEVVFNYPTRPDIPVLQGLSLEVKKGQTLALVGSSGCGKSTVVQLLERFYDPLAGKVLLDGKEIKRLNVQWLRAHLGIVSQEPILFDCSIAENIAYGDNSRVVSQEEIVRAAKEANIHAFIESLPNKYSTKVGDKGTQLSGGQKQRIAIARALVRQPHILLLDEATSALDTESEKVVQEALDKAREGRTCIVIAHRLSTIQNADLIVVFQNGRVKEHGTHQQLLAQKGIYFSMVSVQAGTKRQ
# [10] = Ratio of AUC for drug level in brain to plasma in CD1 mouse at 5 mg/kg, ip after 1 hr by LC-MS/MS system; type: ADME, organism-based; set-up: dose 5 mg/kg, route intraperitoneal; details: brain and plasma, read-out: Ratio AUC
# Outline: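 2-month-old CD1 mice given 5 mg/kg ip; brain hemispheres (homogenized 1:2 w/v in 10 mM ammonium acetate pH 5.7) and EDTA plasma collected over a 16 h time course. Acetonitrile-precipitated supernatants quantified by LC-MS/MS (MRM, positive ESI) with spiked standard curves 0.005–5 μM.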
# QBI293 [11] = assay: Induction of microtubule stabilization in human QBI293 cells assessed as increase in acetylated alpha-tubulin at 100 nM after 4 hrs by immunofluorescence assay relative to control; type: cell-based
# Outline: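 QBI293 cells incubated 4 h with test compound (100 nM), colchicine (1 μM) or no compound; acetylated α-tubulin visualized by immunofluorescence to assess microtubule number/organization.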
# QBI293 [12] = assay: Induction of microtubule stabilization in human QBI293 cells assessed as increase in acetylated alpha-tubulin at 0.1 uM after 4 hrs by ELISA relative to vehicle treated control; type: cell-based
# [13] = Ratio of drug level in brain to plasma in CD1 mouse at 5 mg/kg, ip after 1 hr by LC-MS/MS system; type: ADME, organism-based; set-up: dose 5 mg/kg, route intraperitoneal; details: brain and plasma, read-out: BPR
# Outline: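 CD1 mice (2 months, about 20 g) dosed 5 mg/kg ip; brain and plasma taken at 1 h. Each extracted with acetonitrile and measured by LC-MS/MS MRM against matrix standard curves (0.005–5 μM). Value is the brain concentration divided by the plasma concentration.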
Structure (SMILES),fold change (FC) (QBI293 [1]),BPR [2],concentration at 1 h [3],fold change (FC) (QBI293 [4]),concentration at 1 h [5],also measured
Cc1nnc(Cl)c(-c2c(F)cc(F)cc2F)c1-c1ccc(Cl)s1,1.3,,,,,
C[C@H](Nc1nc(-c2cnccn2)nc(Cl)c1-c1c(F)cc(OCCCN(C)C)cc1F)C(F)(F)F,4.1,0.35,2500 nM,0.5,860 nM,
C[C@H](Nc1c(-c2c(F)cc(OCCCF)cc2F)c(Cl)nc2ncnn12)C(F)(F)F,1.4,,,,,
C[C@H](Nc1nc(-c2cnccn2)nc(Cl)c1-c1c(F)cc(F)cc1F)C(F)(F)F,2.7,,5000 nM,0.9,2900 nM,half-life [6]: 15 h; Activity (Mus musculus): Active; half-life [7]: 15 h; Kp uu at 1 h [8]: 1.7; inhibition (INH) [9]: Not Active; Kp at 1 h [10]: 0.72
C[C@H](Nc1c(-c2c(F)cc(OCCCNCC(F)(F)F)cc2F)c(Cl)nc2ncnn12)C(F)(F)F,2.1,1.5,160 nM,0.6,230 nM,
CC(C)Nc1nc2nccnc2c(Cl)c1-c1c(F)cc(F)cc1F,1,,,,,
CNCCCOc1cc(F)c(-c2c(Cl)nc3ncnn3c2N[C@@H](C)C(F)(F)F)c(F)c1 [CEVIPABULIN],,0.037,2500 nM,,92 nM,Activity (QBI293 [11]): Active; inhibition (INH) [9]: Not Active
Fc1cc(F)c(-c2c(Cl)nc(-c3ccccn3)nc2NCC(F)(F)F)c(F)c1,1.6,,,,,
C[C@H](Nc1c(-c2c(F)cc(OCCCN3CCOCC3)cc2F)c(Cl)nc2ncnn12)C(F)(F)F,4.1,0.49,1200 nM,1.2,600 nM,
NS(=O)(=O)c1ccc(NC(NC(=O)c2ccc(Br)cc2)C(Cl)(Cl)Cl)cc1 (configuration not stated),1,,,,,
C[C@H](Nc1c(-c2c(F)cc(OCCCN(C)C)cc2F)c(Cl)nc2ncnn12)C(F)(F)F,9.1,,4900 nM,1.3,1300 nM,Activity (Mus musculus): Active; fold change (FC) (QBI293 [12]): 2; Kp uu at 1 h [8]: 0.09; inhibition (INH) [9]: Not Active; Kp at 1 h [10]: 0.37
CC(C)Nc1c(-c2c(F)cc(F)cc2F)c(Cl)nc2nccnc12,1,,,,,
Fc1cc(F)c(-c2c(Cl)nc(-c3cnccn3)nc2NCC(F)(F)F)c(F)c1,1.5,,,,,
C[C@H](Nc1c(-c2c(F)cc(OCCCN)cc2F)c(Cl)nc2ncnn12)C(F)(F)F,26.5,0.03,1300 nM,3.4,40 nM,fold change (FC) (QBI293 [12]): 4.2
C[C@H](Nc1c(-c2c(F)cc(OCCCCl)cc2F)c(Cl)nc2ncnn12)C(F)(F)F,1.2,0.88,178 nM,,160 nM,
C/C1=C/C[C@@H](/C(C)=C/c2csc(C)n2)OC(=O)C[C@H](O)C(C)(C)C(=O)[C@H](C)[C@@H](O)[C@@H](C)CCC1 [EPOTHILONE D],,,,,,Activity (QBI293 [11]): Active; inhibition (INH) [9]: Active
COc1ccc(CCN(C)CCCC(C#N)(c2ccc(OC)c(OC)c2)C(C)C)cc1OC (configuration not stated),,,,,,inhibition (INH) [9]: Active
CN(C)CCCOc1cc(F)c(-c2c(Cl)nc(-c3ccccn3)nc2NCC(F)(F)F)c(F)c1,0.9,,,,,
C[C@H](Nc1c(-c2c(F)cc(OCCCNC(=O)C(C)(C)C)cc2F)c(Cl)nc2ncnn12)C(F)(F)F,2.4,,1500 nM,0.7,170 nM,Kp at 1 h [13]: 0.12
COc1ccccc1N1CCN(C(=O)c2cc(=O)c3cc(C)cc(C)c3o2)CC1,0.9,,,,,
C[C@H](Nc1nc(-c2ccccn2)nc(Cl)c1-c1c(F)cc(F)cc1F)C(F)(F)F,4.2,,4300 nM,0.9,1500 nM,
C[C@H](Nc1c(-c2c(F)cc(OCCCO)cc2F)c(Cl)nc2ncnn12)C(F)(F)F,10.1,2.8,29 nM,1.2,78 nM,
CC(C)c1cccc(C(C)C)c1N1C(=O)c2ccc(O)cc2C1=O,1,,,,,
Cc1nnc(Cl)c(-c2c(F)cc(F)cc2F)c1-c1ccc(Cl)cc1,1.5,,,,,
C[C@H](Nc1c(-c2c(F)cc(F)cc2F)c(Cl)nc2ncnn12)C(F)(F)F,1.3,0.8,2800 nM,0.4,2400 nM,
CC(=O)NCCCOc1cc(F)c(-c2c(Cl)nc3ncnn3c2N[C@@H](C)C(F)(F)F)c(F)c1,4.5,,,1.5,,
CC(=O)N(C)CCCOc1cc(F)c(-c2c(Cl)nc3ncnn3c2N[C@@H](C)C(F)(F)F)c(F)c1,1.3,0.15,200 nM,,20 nM,
C[C@H](Nc1c(-c2c(F)cc(OCCCNc3ccccc3)cc2F)c(Cl)nc2ncnn12)C(F)(F)F,1,1.6,75 nM,,120 nM,
